Test results from ChEMBL document CHEMBL4052621, “Identification of new anti-inflammatory agents based on nitrosporeusine natural products of marine origin” (Eur J Med Chem, 2017).
Active and inactive are the calls of the source. No cut-off for these calls is given here.

Legend:
RAW264.7 [1] = test: Antiinflammatory activity in mouse RAW264.7 cells assessed as inhibition of LPS-induced NO production after 24 hrs by Griess assay; type: functional, cell-based; settings: for IC50: RAW264.7, 24 h
Summary of the method: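 LPS-stimulated RAW264.7 cells were co-treated with compound. Nitrite, a stable NO metabolite, was measured in culture medium with Griess reagent. IC50 (µM) was reported with a 95% confidence interval.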

RAW264.7 [2] = test: Selectivity index, ratio IC50 for cytotoxicity against mouse RAW264.7 cells to IC50 for antiinflammatory activity in mouse RAW264.7 cells; type: functional
Summary of the method: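 Ratio A/B in RAW 264.7 cells. A is the cytotoxicity IC50 from the MTT assay. B is the IC50 for inhibiting NO production in LPS-stimulated cells, with nitrite in the culture medium measured by Griess reagent. Both IC50s are reported with 95% confidence intervals.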

RAW264.7 [3] = test: Cytotoxicity against mouse RAW264.7 cells assessed as decrease in cell viability after 24 hrs by MTT assay; type: cell-based; settings: RAW264.7, 24 h
Summary of the method: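 RAW264.7 macrophage viability after compound exposure was measured by MTT assay. IC50 (µM) was calculated and reported with a 95% confidence interval.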

Mus musculus [4] = test: Antiinflammatory activity in BALB/c mouse assessed as inhibition of LPS-induced IL-12 production at 10 mg/kg, ip pretreated for 3 days as single dose followed by LPS administration after 24 hrs by phycoerythrin staining based flow cytometry; type: functional, organism-based
RAW264.7 [5] = test: Antiinflammatory activity in mouse RAW264.7 cells assessed as inhibition of LPS-induced […] production at 50 uM after 24 hrs by phycoerythrin staining based flow cytometry; type: functional, cell-based
Summary of the method: (§1)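 Cytokine bead array on protein extracts of RAW 264.7 cells treated with LPS plus compound at 50 µM. Read-outs were IL-12, IL-6, TNF-α, MCP-1 and IFN-γ, referenced to LPS-treated cells. Mean ± SD, n = 3 independent experiments.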

Mus musculus [6] = test: Antiinflammatory activity in BALB/c mouse assessed as inhibition of LPS-induced […] production at 10 mg/kg, ip pretreated for 3 days as single dose followed by LPS administration after 24 hrs by phycoerythrin staining based flow cytometry; type: functional, organism-based
RAW264.7 [7] = test: Antiinflammatory activity in mouse RAW264.7 cells assessed as inhibition of LPS-induced IL-12 production at 50 uM after 24 hrs by phycoerythrin staining based flow cytometry; type: functional, cell-based; summary of the method: as §1
RAW264.7 [8] = test: Antiinflammatory activity in mouse RAW264.7 cells assessed as inhibition of LPS-induced COX-2 production at 50 uM after 24 hrs by Western blot analysis; type: functional, cell-based
Summary of the method: (§2)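 Protein was isolated from control, LPS, and LPS + compound (50 µM) RAW 264.7 cultures and immunoblotted. iNOS, COX-2 and phospho-NF-κB were quantified densitometrically against β-actin. Mean ± SD of 3 independent experiments, compared with LPS treatment.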

Mus musculus [9] = test: Antiinflammatory activity in BALB/c mouse assessed as inhibition of LPS-induced MCP-1 production at 10 mg/kg, ip pretreated for 3 days as single dose followed by LPS administration after 24 hrs by phycoerythrin staining based flow cytometry; type: functional, organism-based
Mus musculus [10] = test: Antiinflammatory activity in BALB/c mouse assessed as inhibition of LPS-induced IL-6 production at 10 mg/kg, ip pretreated for 3 days as single dose followed by LPS administration after 24 hrs by phycoerythrin staining based flow cytometry; type: functional, organism-based
RAW264.7 [11] = test: Antiinflammatory activity in mouse RAW264.7 cells assessed as inhibition of LPS-induced IL-6 production at 50 uM after 24 hrs by phycoerythrin staining based flow cytometry; type: functional, cell-based; summary of the method: as §1
RAW264.7 [12] = test: Antiinflammatory activity in mouse RAW264.7 cells assessed as inhibition of LPS-induced iNOS production at 50 uM after 24 hrs by Western blot analysis; type: functional, cell-based; summary of the method: as §2
RAW264.7 [13] = test: Antiinflammatory activity in mouse RAW264.7 cells assessed as inhibition of LPS-induced TNF-alpha production at 50 uM after 24 hrs by phycoerythrin staining based flow cytometry; type: functional, cell-based; summary of the method: as §1
RAW264.7 [14] = test: Antiinflammatory activity in mouse RAW264.7 cells assessed as inhibition of LPS-induced MCP-1 production at 50 uM after 24 hrs by phycoerythrin staining based flow cytometry; type: functional, cell-based; summary of the method: as §1
Mus musculus [15] = test: Antiinflammatory activity in BALB/c mouse assessed as inhibition of LPS-induced TNF-alpha production at 10 mg/kg, ip pretreated for 3 days as single dose followed by LPS administration after 24 hrs by phycoerythrin staining based flow cytometry; type: functional, organism-based
RAW264.7 [16] = test: Antiinflammatory activity in mouse RAW264.7 cells assessed as inhibition of LPS-induced ROS production after 24 hrs by CM-H2DCFDA dye based fluorescence assay; type: functional, cell-based
Summary of the method: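 Intracellular ROS was measured in LPS-treated RAW 264.7 cells exposed to compounds at several doses. The read-out was mean fluorescence intensity, compared with LPS-treated cells. Data are mean ± SD of three independent experiments.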

Mus musculus [17] = species: Mus musculus; test: Inhibition of LPS-induced NFkappaB phosphorylation in mouse RAW264.7 cells at 50 uM after 24 hrs by Western blot analysis; type: cell-based; summary of the method: as §2

SMILES | IC50 (RAW264.7 [1]) | Ratio IC50 (RAW264.7 [2]) | IC50 (RAW264.7 [3]) | other results
O=C(S[C@]12CC[C@H](O)[C@H]1C(=O)NC2=O)c1ccc(F)cc1 (relative stereo) | 318 µM | 1.49 | 474 µM | 
CC(=O)SC12CCC=C1C(=O)NC2=O (stereo not given) | 20.5 µM | 9 | 184 µM | 
CC(=O)SC1CC[C@]2(SC(C)=O)C(=O)NC(=O)[C@H]12 (stereo not given in full) | 19.8 µM | 505.4343 | 10000 µM | inhibition (Mus musculus [4]): Active; inhibition (RAW264.7 [5]): Active; inhibition (Mus musculus [6]): Active; inhibition (RAW264.7 [7]): Active; inhibition (RAW264.7 [8]): Active; inhibition (Mus musculus [9]): Active; inhibition (Mus musculus [10]): Active; inhibition (RAW264.7 [11]): Active; inhibition (RAW264.7 [12]): Active; inhibition (RAW264.7 [13]): Active; inhibition (RAW264.7 [14]): Active; inhibition (Mus musculus [15]): Active; inhibition (RAW264.7 [16]): Dose-dependent effect; inhibition (Mus musculus [17]): Active
CC(=O)O[C@H]1CC[C@]2(SC(=O)c3ccc(F)cc3)C(=O)NC(=O)[C@H]12 |  |  |  | inhibition (RAW264.7 [1]): Active
CC(=O)O[C@H]1CCC2=C1C(=O)NC2=O | 867 µM | 0.1477 | 128 µM | 
CC(=O)S[C@]12CCC[C@H]1C(=O)NC2=O (relative stereo) | 59.2 µM | 11.39 | 674 µM | 
O=C(SC12CCC(O)C1C(=O)NC2=O)c1ccc(O)cc1 (racemic) | 225 µM | 1.925 | 434 µM | 
O=C(Cc1ccccc1)S[C@]12CCC[C@H]1C(=O)NC2=O (relative stereo) | 56.9 µM | 7.48 | 426 µM | 
O=C(Cc1ccccc1)S[C@@]12CC[C@H](O)[C@@H]1C(=O)NC2=O (relative stereo) | 132 µM | 6.322 | 834 µM | 
O=C(S[C@]12CC[C@H](O)[C@H]1C(=O)NC2=O)c1ccccc1 (relative stereo) | 65.2 µM | 261.7025 | 17100 µM | 
CC(=O)OC1CC[C@]2(SC(=O)c3ccccc3Cl)C(=O)NC(=O)[C@H]12 (stereo not given in full) | 101 µM | 89.51 | 9080 µM | 
O=C(S[C@@]12CC[C@@H](O)[C@@H]1C(=O)NC2=O)c1ccc(O)cc1 | 127 µM | 22.99 | 2910 µM | 
O=C(S[C@@]12CC[C@H](O)[C@@H]1C(=O)NC2=O)c1ccccc1Cl (relative stereo) |  | 5.245 | 668 µM | 
O=C1NC(=O)C2=C1CCC2SC(=O)c1cccs1 (stereo not given) | 65 µM | 0.4108 | 26.7 µM | 
O=C(SC1CC[C@]2(SC(=O)c3ccc(F)cc3)C(=O)NC(=O)[C@H]12)c1ccc(F)cc1 (stereo not given in full) | 98.3 µM | 2.142 | 211 µM | 
CC(=O)O[C@@H]1CC[C@@]2(SC(=O)c3ccc(F)cc3)C(=O)NC(=O)[C@@H]12 |  |  |  | inhibition (RAW264.7 [1]): Active

SMILES | IC50 (RAW264.7 [1]) | Ratio IC50 (RAW264.7 [2]) | IC50 (RAW264.7 [3]) | other results
O=C(S[C@]12CCC[C@H]1C(=O)NC2=O)c1ccccc1Cl (relative stereo) | 59.8 µM | 13.95 | 834 µM | 
CC(=O)OC1CC[C@]2(SC(=O)Cc3ccccc3)C(=O)NC(=O)[C@H]12 (stereo not given in full) | 68.2 µM | 23.57 | 1610 µM | 
CC(=O)S[C@]12CC[C@H](O)[C@H]1C(=O)NC2=O (relative stereo) | 833 µM | 1.029 | 857 µM | 
CC(=O)OC1CC[C@]2(SC(=O)c3ccccc3)C(=O)NC(=O)[C@H]12 (stereo not given in full) | 64.3 µM | 29.74 | 1910 µM | 
O=C1NC(=O)C2=C1CC[C@H]2O | 121 µM | 2.631 | 319 µM | 
O=C(S[C@]12CCC[C@H]1C(=O)NC2=O)c1ccc(F)cc1 (relative stereo) | 390 µM | 0.9841 | 384 µM | 
O=C(Cc1ccccc1)SC12CCC=C1C(=O)NC2=O (stereo not given) | 30.6 µM | 3.042 | 93.1 µM | 
O=C(Cc1ccccc1)SC1CC[C@]2(SC(=O)Cc3ccccc3)C(=O)NC(=O)[C@H]12 (stereo not given in full) | 57.5 µM | 12.36 | 711 µM | 
O=C(S[C@]12CC[C@H](O)[C@H]1C(=O)NC2=O)c1ccccc1Cl (relative stereo) | 178 µM | 4.022 | 717 µM | 
O=C(S[C@@]12CC[C@H](O)[C@@H]1C(=O)NC2=O)c1ccccc1 (relative stereo) | 72.4 µM | 6.622 | 479 µM | 
O=C1NC(=O)C2=C1CC[C@@H]2O | 95.9 µM | 2.26 | 217 µM | 
CC(=O)S[C@@]12CC[C@H](O)[C@@H]1C(=O)NC2=O (relative stereo) | 148 µM | 3.7762 | 558 µM | 
CC(=O)O[C@@H]1CC[C@]2(SC(=O)c3ccc(F)cc3)C(=O)NC(=O)[C@H]12 |  |  |  | inhibition (RAW264.7 [1]): Active
O=C(S[C@]12CC[C@@H](O)[C@H]1C(=O)NC2=O)c1ccc(O)cc1 | 42 µM | 14.67 | 616 µM | 
O=C(Cc1ccccc1)S[C@]12CC[C@H](O)[C@H]1C(=O)NC2=O (relative stereo) | 143 µM | 5.418 | 774 µM | 
